Experiments:
HL-60 = test: Cytotoxicity against human HL60 cells after 48 hrs by MTT assay; assay type: functional, cell-based; conditions: HL-60, 48 h
Procedure, shortened: (§1)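 H460 or HL-60 cells were exposed to vehicle or compound for 48 h. Growth was read by MTT reduction at 570 nm, and IC50 was calculated.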

[1] = Cytotoxicity against human Hep3B cells after 48 hrs by MTT assay; assay type: functional, cell-based, Hep 3B2
Procedure, shortened: (§2)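 Hep 3B (hepatoma) or Detroit 551 (normal skin) cells, grown at 37 °C and 5% CO₂ in DMEM with 10% FBS, penicillin/streptomycin and 1% L-glutamine, were used in log phase. Cells were exposed to vehicle or compound for 48 h. Growth was read by MTT reduction at 570 nm, and IC50 was calculated.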

NCI-H460 = test: Cytotoxicity against human H460 cells after 48 hrs by MTT assay; assay type: functional, cell-based; conditions: NCI-H460, 48 h; procedure, shortened: as §1
Detroit 551 [2] = test: Cytotoxicity against human Detroit 551 cells after 48 hrs by MTT assay; assay type: cell-based; conditions: Detroit 551, 48 h; procedure, shortened: as §2
Detroit 551 [3] = test: Selectivity ratio of IC50 for human Detroit 551 cells to IC50 for human Hep3B cells
Detroit 551 [4] = test: Selectivity ratio of IC50 for human Detroit 551 cells to IC50 for human H460 cells

**Q.** Which IC50 (HL-60) does the source give for `COc1ccc2[nH]c(-c3ccc(C)[se]3)cc(=O)c2c1O` here?
**A.** 400 nM

**Q.** And the IC50 [1]?
**A.** 800 nM

**Q.** And the IC50 (NCI-H460)?
**A.** 900 nM

**Q.** And the IC50 (Detroit 551 [2])?
**A.** > 50000 nM

**Q.** Which results are given for `O=c1cc(-c2ccoc2)[nH]c2cc3c(cc12)OCO3`?
**A.** IC50 (HL-60): 3400 nM; IC50 [1]: 9600 nM; IC50 (NCI-H460): 15800 nM; IC50 (Detroit 551 [2]): > 25000 nM

**Q.** With `Oc1cc(-c2ccco2)nc2cc3c(cc12)OCO3` as the molecule, how does the IC50 (HL-60) read?
**A.** 6800 nM

**Q.** And the IC50 [1]?
**A.** > 15000 nM

**Q.** And the IC50 (NCI-H460)?
**A.** > 15000 nM

**Q.** And the IC50 (Detroit 551 [2])?
**A.** > 15000 nM

**Q.** Which IC50 (HL-60) does the source give for `COc1ccc2[nH]c(-c3ccc(C)[se]3)cc(=O)c2c1OC` here?
**A.** 3100 nM

**Q.** What about the IC50 [1] of the same molecule?
**A.** > 50000 nM

**Q.** What about the IC50 (NCI-H460) of the same molecule?
**A.** > 50000 nM

**Q.** And the IC50 (Detroit 551 [2])?
**A.** > 50000 nM

**Q.** For `O=c1cc(-c2ccc[se]2)[nH]c2cc3c(cc12)OCO3`, which IC50 (HL-60) is on record?
**A.** 500 nM

**Q.** And the IC50 [1]?
**A.** 800 nM

**Q.** And the IC50 (NCI-H460)?
**A.** 1000 nM

**Q.** What about the IC50 (Detroit 551 [2]) of the same molecule?
**A.** 50000 nM

**Q.** And the “Ratio IC50” value (Detroit 551 [3])?
**A.** 50

**Q.** What about the “Ratio IC50” value (Detroit 551 [4]) of the same molecule?
**A.** 50

**Q.** What does the source list for `COc1ccc2[nH]c(-c3ccc(C)[se]3)cc(=O)c2c1`?
**A.** IC50 (HL-60): 400 nM; IC50 [1]: 3000 nM; IC50 (NCI-H460): 2000 nM; IC50 (Detroit 551 [2]): > 10000 nM

**Q.** What does the source list for `COc1ccc2[nH]c(-c3ccc[se]3)cc(=O)c2c1O`?
**A.** IC50 (HL-60): 1100 nM; IC50 [1]: 700 nM; IC50 (NCI-H460): 400 nM; IC50 (Detroit 551 [2]): 100000 nM

**Q.** Which IC50 (HL-60) does the source give for `O=c1cc(-c2cc[se]c2)[nH]c2cc3c(cc12)OCO3` here?
**A.** 900 nM

**Q.** And the IC50 [1]?
**A.** 800 nM

**Q.** What about the IC50 (NCI-H460) of the same molecule?
**A.** 1400 nM

**Q.** What about the IC50 (Detroit 551 [2]) of the same molecule?
**A.** > 10000 nM

**Q.** With `COc1ccc2[nH]c(-c3cc[se]c3)cc(=O)c2c1O` as the molecule, how does the IC50 (HL-60) read?
**A.** 400 nM

**Q.** What about the IC50 [1] of the same molecule?
**A.** 300 nM

**Q.** And the IC50 (NCI-H460)?
**A.** 800 nM

**Q.** What about the IC50 (Detroit 551 [2]) of the same molecule?
**A.** > 100000 nM

**Q.** With `O=c1cc(-c2ccsc2)[nH]c2cc3c(cc12)OCO3` as the molecule, how does the IC50 (HL-60) read?
**A.** 900 nM

**Q.** What about the IC50 [1] of the same molecule?
**A.** 2200 nM

**Q.** What about the IC50 (NCI-H460) of the same molecule?
**A.** 4300 nM

**Q.** What about the IC50 (Detroit 551 [2]) of the same molecule?
**A.** > 25000 nM

**Q.** Which IC50 (HL-60) does the source give for `COc1ccc2[nH]c(-c3cc[se]c3)cc(=O)c2c1` here?
**A.** 700 nM

**Q.** And the IC50 [1]?
**A.** 3700 nM

**Q.** And the IC50 (NCI-H460)?
**A.** 2300 nM

**Q.** And the IC50 (Detroit 551 [2])?
**A.** > 10000 nM

**Q.** Which results are given for `Cc1ccc(-c2cc(=O)c3cc4c(cc3[nH]2)OCO4)o1`?
**A.** IC50 (HL-60): 4300 nM; IC50 [1]: 10000 nM; IC50 (NCI-H460): 9800 nM; IC50 (Detroit 551 [2]): > 10000 nM

**Q.** With `COc1ccc2[nH]c(-c3ccc[se]3)cc(=O)c2c1` as the molecule, how does the IC50 (HL-60) read?
**A.** 600 nM

**Q.** And the IC50 [1]?
**A.** 3200 nM

**Q.** What about the IC50 (NCI-H460) of the same molecule?
**A.** 2400 nM

**Q.** What about the IC50 (Detroit 551 [2]) of the same molecule?
**A.** > 10000 nM

**Q.** For `Cc1ccc(-c2cc(=O)c3cc4c(cc3[nH]2)OCO4)s1`, which IC50 (HL-60) is on record?
**A.** 300 nM

**Q.** And the IC50 [1]?
**A.** 700 nM

**Q.** And the IC50 (NCI-H460)?
**A.** 400 nM

**Q.** And the IC50 (Detroit 551 [2])?
**A.** > 5000 nM

**Q.** With `COc1ccc2[nH]c(-c3cc[se]c3)cc(=O)c2c1OC` as the molecule, how does the IC50 (HL-60) read?
**A.** 1700 nM

**Q.** And the IC50 [1]?
**A.** 100000 nM

**Q.** What about the IC50 (NCI-H460) of the same molecule?
**A.** 100000 nM

**Q.** What about the IC50 (Detroit 551 [2]) of the same molecule?
**A.** > 100000 nM

**Q.** What does the source list for `Oc1cc(-c2cccs2)nc2cc3c(cc12)OCO3`?
**A.** IC50 (HL-60): 1000 nM; IC50 [1]: 700 nM; IC50 (NCI-H460): 1000 nM; IC50 (Detroit 551 [2]): > 5000 nM

**Q.** For `COc1ccc2[nH]c(-c3ccc[se]3)cc(=O)c2c1OC`, which IC50 (HL-60) is on record?
**A.** 7700 nM

**Q.** And the IC50 [1]?
**A.** > 100000 nM

**Q.** And the IC50 (NCI-H460)?
**A.** 91500 nM

**Q.** What about the IC50 (Detroit 551 [2]) of the same molecule?
**A.** > 100000 nM
